Screening results as filed in PubChem.
Hits are enriched below; roughly 2.3% of the tested compounds scored in any of these assays.
Arrestin-AP2 inh: inhibitors of human beta-arrestin and AP2 interaction | FITC-arrestin peptide / GST-AP2 beads, flow cytometry; AP2 beta2 appendage carries R879A mutation | inhibition, % at 10 µM | 340,000 tested, 0.31% active;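 active = inhibition above a set limit, near 3 SD of compounds lacking own fluorescence, cut at about 54% in these data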;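 also: plate controls were DMSO wells for no effect and 5 µM unlabelled arrestin peptide for full effect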
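system = GST-tagged AP2 beta2-adaptin appendage (R879A) on 4 µm glutathione beads | reagent = FITC-labelled arrestin peptide probe, 50 nM final | schedule = compound with beads 12 min RT, then probe 1 h RT | signal = HyperCyt-sampled flow cytometry, FL1 channel, ex 488/em 535 nm | read-out = percent response from loss of bead-bound FITC fluorescence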
PfHsp90 set2: growth inhibition of yeast expressing Plasmodium Hsp90; S. cerevisiae expressing PfHsp90, BacTiter-Glo ATP, 48 h; yeast lacking PDR1 and PDR3 efflux regulators; inhibition, % at 9.4 µM; 310,000 tested, 0.32% active; AID 504621;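 active = every replicate shows inhibition above about 80%, whatever the replicate mean, limit read from the data; inconclusive = mean inhibition reaches the set limit but some replicate falls short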;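 also: 0% = DMSO neutral controls and 100% = 20 µM radicicol positive controls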
PAX8 inh HTS: lowers PAX8-driven luciferase in RMG-I cells. RMG-I TPO-luciferase reporter, SteadyGlo, 24 h. inhibition, % at 12.6 µM. 360,000 tested, 1.2% active;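 active = mean replicate inhibition at least 60% with every replicate also reaching 60%; inconclusive = only one of the two criteria is met; inactive = mean below 60% and not all replicates reaching 60%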;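 also: luciferase light reporting Pax8 driven TPO promoter activity; plate controls were median of neutral control wells for no effect and mitoxantrone controls for full effect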
Rtt109 Vps75: blocks Candida albicans Rtt109/Vps75 acetyltransferase activity; purified Rtt109/Vps75, ThioGlo CoA-SH fluorescence, 4 h; 330,000 tested, 0.16% active; inhibition, % at 34.9 µM; AID 540336; Q5AAJ8;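 active = inhibition of at least 50% in every replicate; inconclusive = best replicate reaches 50% inhibition but some replicates fall short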
Target sequence (Q5AAJ8 whole entry, looked up): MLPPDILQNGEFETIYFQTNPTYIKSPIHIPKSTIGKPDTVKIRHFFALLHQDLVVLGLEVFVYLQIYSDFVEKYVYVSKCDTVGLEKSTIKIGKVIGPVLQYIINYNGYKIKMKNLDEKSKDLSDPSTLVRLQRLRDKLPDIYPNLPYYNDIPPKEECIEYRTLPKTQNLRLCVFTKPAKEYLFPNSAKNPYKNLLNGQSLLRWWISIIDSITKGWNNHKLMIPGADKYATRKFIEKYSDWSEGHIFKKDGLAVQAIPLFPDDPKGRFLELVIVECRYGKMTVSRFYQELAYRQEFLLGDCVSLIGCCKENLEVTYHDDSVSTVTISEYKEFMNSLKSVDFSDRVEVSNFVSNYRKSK
HIV Env fusion: inhibitors of HIV Env-mediated cell fusion; 360,000 tested, 1.1% active; inhibition, % at 12.3 µM; HeLa-JRFL Env/CEM21 cell fusion, luciferase; AID 651610;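 active = mean replicate inhibition score of at least 50 and every replicate individually at or above 50; inconclusive = only one of the two criteria met; inactive = mean below 50 and not all replicates reaching 50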;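 also: 0% = plate neutral controls and 100% = maraviroc near 300 nM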
N-glyco inh: blocks N-linked glycosylation in D54 reporter cells; D54 ERlucT glycosylation luciferase reporter, 24 h; percent of 100 nM tunicamycin response; reporter increase, % at 12.5 µM; 360,000 tested, 0.23% active;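 active = mean luciferase reporter signal, scaled so untreated is 0 and the glycosylation-blocking control 100, at or above a set limit in every replicate; inconclusive = mean reaches the limit but not every replicate does; inactive = mean below the limit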;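 also: luciferase carries N-glycosylation sites so blocking glycosylation raises the light; 0% = median of neutral control wells and 100% = median of 100 nM tunicamycin wells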
* = called active by the depositor; ? = inconclusive; . = no result given; [ ] = dose if it differs, or a comment.

SMILES	Arrestin-AP2 inh	PfHsp90 set2	PAX8 inh HTS	Rtt109 Vps75	HIV Env fusion	N-glyco inh
C[C@]12CCC(=O)C=C1CCC1C2CC[C@@]2(C)C1CC[C@@H]2O (stereo not given in full)	-2	-1	-14	6	.	-1
COC(=O)[C@H]1[C@H](CO)[C@H]2Cn3c(ccc(-c4ccccc4F)c3=O)[C@@H]1N2Cc1ccncc1	.	.	1	.	.	.
C[C@@H]1CN([C@H](C)CO)C(=O)CCCn2cc(nn2)CO[C@@H]1CN(C)C(=O)Oc1ccc2ccccc2c1	.	.	.	.	-2[16.7 µM]	.
O=C(Cc1cccnc1)N1CCCCN2[C@H](CO)[C@@H](c3ccc(/C=C/c4ccccc4)cc3)[C@@H]2C1	.	.	-13	.	.	.
O=C1CNC[C@H]2[C@H](c3ccc(Br)cc3)[C@@H](CO)N12	.	.	-15	.	.	.
Clc1ccc(CSC(Cn2ccnc2)c2ccc(Cl)cc2Cl)cc1 (stereo not given)	-4	90*	16	44	34	-3
O=C(Cc1ccncc1)N1CCCCN2[C@H](CO)[C@H](c3ccc(-c4ccncc4)cc3)[C@@H]2C1	.	.	-76	.	.	.
c1cncc(-c2ccc(C3[C@H]4CNC[C@@H]3N4CC3CC3)cc2)c1 (stereo not given in full)	.	.	-9	.	.	.
Cc1ccc(N2C(=O)NC(=O)/C(=C\C=C\c3ccco3)C2=O)cc1C	27	0	31	-3	.	47*
CNc1ccc2nc3ccccc3[n+](C)c2c1	16	30	65*	1	-6	-16
CC(=O)c1ccc2c(c1)C1C(Cl)C(Sc3ccccc3[N+](=O)[O-])CC1C(c1ccccc1[N+](=O)[O-])N2 (stereo not given)	7	-6	63*	-7	-144	-2
NC(=O)c1cn(C2OC(CO)C(O)C2O)c2ncnc(N)c12 (stereo not given)	-7	-20	96*	-2	89*	-19
Cc1ccc2c(C)c3ccc4ccccc4c3c[n+]2c1	-6	?	31	-4	2	37*
Oc1ccccc1-[n+]1c(-c2ccccc2)cc(-c2ccccc2)cc1-c1ccccc1	-2	15	78*	8	-33	2
CCC1CN2CCc3cc(OC)c(OC)cc3C2CC1CC1NCCc2c1[nH]c1ccc(O)cc21 (stereo not given)	-25	-38	101*	-4	73*	-18
COc1ccccc1CN1[C@H](CO)[C@H](c2ccccc2)C12CN(C(=O)Cc1ccccc1)C2	.	.	35	.	.	.
CN(C)C1C(=O)C(C(N)=O)=C(O)C2(O)C(=O)C3=C(O)c4c(O)cccc4C(C)(O)C3C(O)C12 (stereo not given)	26	-8	11	3	63*	0
CN1C(=O)C2C[C@@]3(Br)c4ccccc4N(OOSc4ccccc4)[C@H]3N2C(=O)[C@@H]1Cc1ccccc1 (stereo not given in full)	-6	-2	25	-6	77*	-1
COc1cc2c(c(OC)c1OC)-c1ccc(O)c(=O)cc1C(NC(C)=O)CC2 (stereo not given)	38	5	85*	0	-170	13
CCOC(=O)[C@]12Cc3cc(C)ccc3[C@H]1N(C1CCCCC1)C(=O)c1ccccc12	.	.	86*	.	21	.
Cc1ccc(N2C(=O)NC(=O)/C(=C\C=C\c3ccco3)C2=O)cc1	7	-18	10	1	-245	42*
Oc1c(Cl)cccc1Cc1cc(Cl)cc(Cl)c1O	-5	109*	24	-22	28	-2
CC(=O)c1ccc2c(c1)C1C(Cl)C(Sc3ccccc3[N+](=O)[O-])CC1C(c1ccccc1)N2 (stereo not given)	12	10	22	2	-57	.
C[C@H]1CCC/C=C/C2C[C@H](O)CC2[C@H](O)/C=C/C(=O)O1 (stereo not given in full)	12	16	.	-7	.	-2
O=c1[nH]c(O)c(/C=C2/C=CC(c3cc(Cl)ccc3Cl)=N2)c(=O)[nH]1	35	-11	-41	-5	-34	49*
SMILES	Arrestin-AP2 inh	PfHsp90 set2	PAX8 inh HTS	Rtt109 Vps75	HIV Env fusion	N-glyco inh
C=C1C(C)C2C(Cc3ccccc3)NC(=O)C23C(OC(C)=O)C=CC(C)(O)CC(C)CC=CC3C1O (stereo not given)	10	7	?	4	-107	2
O=C(Cc1ccccc1)N1CCCCN2[C@H](CO)[C@H](c3ccc(C#CC4(O)CCCC4)cc3)[C@@H]2C1	.	.	7	.	.	.
COc1ccc(-c2ccc3n(c2=O)C[C@H]2[C@H](CO)[C@@H](C(=O)O)[C@@H]3N2C(=O)c2ccccc2F)cc1	.	.	.	.	6[16.7 µM]	.
O=C1CNC[C@H]2[C@@H](c3ccc(Br)cc3)[C@@H](CO)N12	.	.	-7	.	.	.
CCCCn1c(=O)c(C(=O)Nc2ncccc2C)c(O)c2ccccc21	25	-23	-5	12	?	-1
C[C@]12CC[C@@H]3c4ccc(O)c(O)c4CC[C@H]3[C@@H]1CC[C@@H]2O	12	11	30	132*	-1	0
CCC(=NCc1ccc(F)cc1)c1c(O)n(C)c(=O)n(C)c1=O	10	-15	.	-3	80*	-2
